21 molecules from ChEMBL document CHEMBL2413009, “Synthesis and structure activity relationship of imidazo[1,2-a]pyridine-8-carboxamides as a novel antimycobacterial lead series” (Bioorg Med Chem Lett, 2013) can be followed below.

The term solubility denotes the dissolved amount per volume that the medium holds. Read a high solubility as a readily soluble substance. One may read the microsomal CLint as a measure of how fast metabolising enzymes remove a compound, apart from limits set by blood flow. Lower therefore signals greater metabolic stability. Broadly, the fraction unbound is free concentration divided by total concentration. Low values mean little free substance, high ones much free substance. The term IC50 denotes the concentration at which inhibition is half-maximal. Usually logD stands for lipophilicity at a set pH, counting ionised and neutral species. A high value points to higher lipophilicity.

Data set [1] in a line: Aqueous solubility of the compound in 0.1 M sodium phosphate buffer at pH 7.4 after 24 hrs. In kind it is physicochemical.
Data set [2] relates to Mycobacterium tuberculosis. The experiment in a line: Antimycobacterial activity against Mycobacterium tuberculosis H37Rv ATCC 27294 after 7 days by broth microdilution method. In kind it is functional. The following applies: H37Rv ATCC 27294, 168 h. For orientation: Dilution methods test growth across graded concentrations, often in twofold steps.
The nature of data set [3]: Intrinsic clearance in mouse microsomes. In kind it is ADME, Microsome.
Data set [4] in a line: Fraction unbound in mouse plasma after 5 hrs by rapid equilibrium dialysis method. In kind it is ADME, cell-free. A general note: In equilibrium dialysis only unbound substance equilibrates across the membrane.
Data set [5] is described as follows: Intrinsic clearance in human microsomes. In kind it is ADME, Microsome. The essentials:
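Intrinsic clearance was measured in human microsomal preparations and is reported in µl/min/mg.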

Data set [6] can be described thus: Fraction unbound in human plasma after 5 hrs by rapid equilibrium dialysis method. In kind it is ADME, cell-free.
A further data set has as its system A549. Nature of the data set: Cytotoxicity against human A549 cells. In kind it is cell-based.
The test system of the next data set is Streptococcus pneumoniae. The experiment in a line: Antibacterial activity against Streptococcus pneumoniae by broth microdilution method. In kind it is functional.
For the next data set, the system named is Haemophilus influenzae. The experiment in a line: Antibacterial activity against Haemophilus influenzae by broth microdilution method. In kind it is functional.
A further data set deals with Escherichia coli. Nature of the data set: Antibacterial activity against Escherichia coli by broth microdilution method. In kind it is functional.
The next data set concerns Staphylococcus aureus. The experiment in a line: Antibacterial activity against Staphylococcus aureus by broth microdilution method. In kind it is functional.
Data set [7] can be described thus: Lipophilicity, log D of the compound in 0.01 M sodium phosphate at pH 7.4 after 5 hrs by shake-flask technique. In kind it is physicochemical.
Data set [8] has as its system Mycobacterium tuberculosis. The experiment in a line: Cidality activity against Mycobacterium tuberculosis H37Rv ATCC 27294 assessed as log reduction in bacterial numbers up to 28 days. In kind it is functional, organism-based. Put shortly:
(§1)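 Replicating Mtb grown aerobically in Middlebrook 7H9 broth and exposed to a range of compound concentrations up to 32 µg/mL. Bacterial numbers were followed over time as kill kinetics, and the result is expressed as log reduction in bacterial numbers.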

Data set [9] relates to Mycobacterium tuberculosis. The experiment in a line: Cidality activity against Mycobacterium tuberculosis H37Rv ATCC 27294 assessed as log reduction in bacterial numbers at 32 ug/mL up to 28 days. In kind it is functional. Put shortly: as §1

Values after ≈ are worked out from the molar mass of the structure shown. Some results are limits rather than exact numbers.

With `COc1cncc(-c2cc(-c3cn4cccc(C(N)=O)c4n3)ccc2F)c1`, the solubility at 24 h in [1] was under 1 µM. Further, the MIC in [2] was over 32 µg/mL.
In the case of `COc1cncc(-c2cccc(-c3cn4cccc(C(N)=O)c4n3)c2)c1`, in data set [3], the microsomal CLint amounted to 113 µL/min/mg. Moreover, the solubility at 24 h in data set [1] was under 1 µM. This molecule came in with an unbound share (fraction unbound) at 5 h in data set [4] of 0.019. The MIC in [2] is 0.5 µg/mL.
As for `CN(C)CCOc1cncc(-c2cccc(-c3cn4cccc(C(N)=O)c4n3)c2)c1`, the intrinsic metabolic clearance (microsomal CLint) in data set [5] came to 47 µL/min/mg. In data set [1], this molecule registered a solubility at 24 h of 320 µM (≈ 128 µg/mL). The same molecule displayed an MIC in [2] of 16 µg/mL. Also, the unbound share (fraction unbound) at 5 h in data set [6] was determined as 0.073.
In turn, `NC(=O)c1cccn2cc(-c3cccc(-c4cccc(F)c4)c3)nc12` yielded a solubility at 24 h in data set [1] of under 1 µM. Moreover, in [2], the MIC was 16 µg/mL.
The matching figures for `COc1cncc(-c2cccc(-c3nc4c(C(N)=O)cccc4o3)c2)c1`: 2 µM (≈ 0.691 µg/mL) and 2 µg/mL.
For `COc1cncc(-c2cccc(-c3nc4c(C(N)=O)cccc4[nH]3)c2)c1`, in that order: 3 µM (≈ 1.03 µg/mL) and 4 µg/mL.
`COc1cncc(-c2cccc(-c3cn4ccnc(C(N)=O)c4n3)c2)c1` displayed an intrinsic metabolic clearance (microsomal CLint) in [3] of 58 µL/min/mg. Besides, in data set [1], the concentration in solution (solubility at 24 h) was 10 µM (≈ 3.45 µg/mL). The IC50 with A549 was over 100 µM. In [4], this molecule returned a fraction unbound at 5 h of 0.04. The molecule further showed an MIC in data set [2] of 12.5 µM.
For `CCN(CC)CCNC(=O)c1cccn2cc(-c3cccc(-c4cncc(OC)c4)c3)nc12`, in [1], the solubility at 24 h is over 2460 µM. This molecule returned an MIC in data set [2] of 4 µg/mL.
In the case of `COc1ccn2cc(-c3cccc(-c4cncc(OC[C@H]5CCCO5)c4)c3)nc2c1C(N)=O`, the solubility at 24 h in data set [1] worked out at 120 µM (≈ 53.3 µg/mL). This molecule also showed an MIC in data set [2] of 1 µg/mL.
For `COc1cncc(-c2cccc(-c3cn4cccc(C(=O)N(C)C)c4n3)c2)c1`, in that order: 10 µM (≈ 3.72 µg/mL) and over 32 µg/mL.
Turning to `NC(=O)c1cccn2cc(-c3cccc(-c4cncc(OCC(F)F)c4)c3)nc12`, in [1], the solubility at 24 h was under 1 µM. The same molecule registered an IC50 with A549 of over 100 µM. Moreover, the MIC was over 200 µM with Streptococcus pneumoniae; 3.12 µM in data set [2]; over 200 µM against Haemophilus influenzae; over 200 µM against Escherichia coli; over 200 µM against Staphylococcus aureus.
On to `COc1ccn2cc(-c3cccc(-c4cncc(O[C@H]5CCOC5)c4)c3)nc2c1C(N)=O`, for which the solubility at 24 h in data set [1] was 600 µM (≈ 258 µg/mL). Also, the IC50 in the data set on A549 was over 100 µM. Also, the MIC in data set [2] was 12.5 µM.
For `COc1cncc(-c2cccc(-c3cn4ccc(OC)c(C(N)=O)c4n3)c2)c1`, the intrinsic metabolic clearance (microsomal CLint) turned out to be 48 µL/min/mg in data set [3] and 56 µL/min/mg in [5]. In data set [1], this molecule gave a solubility at 24 h of 40 µM (≈ 15 µg/mL). The results for the fraction unbound at 5 h in data set [4] and in data set [6] were 0.049 and 0.02, respectively. The molecule further had an MIC in data set [2] of 2 µg/mL. In data set [7], this molecule came in with a pH-dependent lipophilicity (logD) at 5 h of 2.3.
As to `COc1cncc(-c2cc(-c3cn4cccc(C(N)=O)c4n3)ccn2)c1`, the concentration in solution in data set [1] (solubility at 24 h) was 22 µM (≈ 7.6 µg/mL). The molecule further displayed an MIC in data set [2] of 16 µg/mL.
For the molecule `NC(=O)c1nccn2cc(-c3cccc(-c4cncc(OC[C@H]5CCCO5)c4)c3)nc12`, the solubility at 24 h in data set [1] is 40 µM (≈ 16.6 µg/mL). Also, in the data set with A549, the half-maximal inhibitory concentration (IC50) was over 100 µM. The molecule further yielded an MIC in data set [2] of 6.25 µM.
Consider `COc1cccc(-c2cccc(-c3cn4cccc(C(N)=O)c4n3)c2)c1`, for which, in [8], the Activity result is “Dose-dependent effect”. The log10cfu in [9] is 2. In data set [1], this molecule displayed a solubility at 24 h of under 1 µM. This molecule came in with an MIC in data set [2] of 2 µg/mL.
In data set [1], `COc1cncc(-c2cccc(-c3nc4c(C(N)=O)cccn4n3)c2)c1` yielded a solubility at 24 h of 18 µM (≈ 6.22 µg/mL). In addition, the MIC in [2] stood at 2 µg/mL.
For `COc1cncc(-c2cncc(-c3cn4cccc(C(N)=O)c4n3)c2)c1`, in that order: 3.5 µM (≈ 1.21 µg/mL) and over 32 µg/mL.
In [1], `NC(=O)c1cccn2cc(-c3cccc(-c4cncc(OC[C@H]5CCCO5)c4)c3)nc12` yielded a solubility at 24 h of 5.3 µM (≈ 2.2 µg/mL). For the same molecule, the MIC was over 200 µM against Streptococcus pneumoniae; 0.25 µg/mL in data set [2]; over 200 µM against Haemophilus influenzae; over 200 µM against Escherichia coli; over 200 µM against Staphylococcus aureus.
Turning to `NC(=O)c1cccn2cc(-c3cccc(-c4cncc(OCCF)c4)c3)nc12`, in [5], the intrinsic clearance (microsomal CLint) is 75 µL/min/mg. In addition, the solubility at 24 h in data set [1] came out at 16 µM (≈ 6.02 µg/mL). In addition, the IC50 in the data set with A549 was over 100 µM. In addition, the MIC in the data set with Streptococcus pneumoniae is over 200 µM; in data set [2], 0.78 µM; against Haemophilus influenzae, over 200 µM; against Escherichia coli it was over 200 µM; in the data set on Staphylococcus aureus it was over 200 µM. In data set [7], this molecule returned a pH-dependent lipophilicity (logD) at 5 h of 3.7. Moreover, the free fraction (fraction unbound) at 5 h in [6] turned out to be 0.01.
In turn, `CNC(=O)c1cccn2cc(-c3cccc(-c4cncc(OC)c4)c3)nc12` registered a solubility at 24 h in data set [1] of 5.5 µM (≈ 1.97 µg/mL). In [2], the MIC was 2 µg/mL.
